Tests used:
Staphylococcus aureus [1] = assay: Antibacterial activity against methicillin-susceptible Staphylococcus aureus isolates from skin or soft tissue infection outpatients; type: functional
How it was run: (§1)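 Isolates came from S. aureus-positive wound cultures. Clinicians took these at their discretion when resistant infection was suspected, in clinic patients with signs or symptoms of skin or soft tissue infection. Only cases with recorded antibiotic sensitivities were included. Nasal carriage cultures and outside-hospital cases lacking culture data were excluded. Yearly susceptibility trends used the Mantel score test, two-sided.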

Staphylococcus aureus [2] = assay: Antibacterial activity against methicillin-resistant Staphylococcus aureus isolates from skin or soft tissue infection outpatients; type: functional; how it was run: as §1

Compound | Activity (Staphylococcus aureus [1]) | Activity (Staphylococcus aureus [2])
CO[C@H]1/C=C/O[C@@]2(C)Oc3c(C)c(O)c4c(O)c(c(/C=N/N5CCN(C)CC5)c(O)c4c3C2=O)NC(=O)/C(C)=C\C=C\[C@H](C)[C@H](O)[C@@H](C)[C@@H](O)[C@@H](C)[C@H](OC(C)=O)[C@@H]1C [RIFAMPIN] | 0% | –
C[C@H]1COc2c(N3CCN(C)CC3)c(F)cc3c(=O)c(C(=O)O)cn1c23.C[C@H]1COc2c(N3CCN(C)CC3)c(F)cc3c(=O)c(C(=O)O)cn1c23.O [LEVOFLOXACIN] | 0% | 33.3%
O=C(O)c1cn(C2CC2)c2cc(N3CCNCC3)c(F)cc2c1=O [CIPROFLOXACIN] | 8.8% | 78.5%
CN(C)[C@@H]1C(O)=C(C(N)=O)C(=O)[C@@]2(O)C(O)=C3C(=O)c4c(O)cccc4[C@@](C)(O)[C@H]3C[C@@H]12 [TETRACYCLINE] | 0% | 53.8%
Cc1nnc(SCC2=C(C(=O)O)N3C(=O)[C@@H](NC(=O)Cn4cnnn4)[C@H]3SC2)s1 [CEFAZOLIN] | 0% | 100%
CN[C@H](CC(C)C)C(=O)N[C@H]1C(=O)N[C@@H](CC(N)=O)C(=O)N[C@H]2C(=O)N[C@H]3C(=O)N[C@H](C(=O)N[C@H](C(=O)O)c4cc(O)cc(O)c4-c4cc3ccc4O)[C@H](O)c3ccc(c(Cl)c3)Oc3cc2cc(c3O[C@@H]2O[C@H](CO)[C@@H](O)[C@H](O)[C@H]2O[C@H]2C[C@](C)(N)[C@H](O)[C@H](C)O2)Oc2ccc(cc2Cl)[C@H]1O [VANCOMYCIN] | 0% | 0%
CC[C@H]1OC(=O)[C@H](C)[C@@H](O[C@H]2C[C@@](C)(OC)[C@@H](O)[C@H](C)O2)[C@H](C)[C@@H](O[C@@H]2O[C@H](C)C[C@H](N(C)C)[C@H]2O)[C@](C)(O)C[C@@H](C)C(=O)[C@H](C)[C@@H](O)[C@]1(C)O [ERYTHROMYCIN] | 57.9% | 93.8%
O=C(N[C@H](CO)[C@H](O)c1ccc([N+](=O)[O-])cc1)C(Cl)Cl [CHLORAMPHENICOL] | 0% | –
CCC[C@@H]1C[C@@H](C(=O)NC(C(C)Cl)[C@H]2O[C@H](SC)[C@H](O)[C@@H](O)[C@H]2O)N(C)C1 (single isomer, unassigned) [CLINDAMYCIN] | 7% | 48.2%

Reference: ChEMBL document CHEMBL1142184, “Treatment and outcomes of infections by methicillin-resistant Staphylococcus aureus at an ambulatory clinic” (2007)
